For data set [1], the target named is T1, Prostaglandin D2 receptor (Homo sapiens, UniProt Q13258).
T1 sequence (Q13258 whole entry): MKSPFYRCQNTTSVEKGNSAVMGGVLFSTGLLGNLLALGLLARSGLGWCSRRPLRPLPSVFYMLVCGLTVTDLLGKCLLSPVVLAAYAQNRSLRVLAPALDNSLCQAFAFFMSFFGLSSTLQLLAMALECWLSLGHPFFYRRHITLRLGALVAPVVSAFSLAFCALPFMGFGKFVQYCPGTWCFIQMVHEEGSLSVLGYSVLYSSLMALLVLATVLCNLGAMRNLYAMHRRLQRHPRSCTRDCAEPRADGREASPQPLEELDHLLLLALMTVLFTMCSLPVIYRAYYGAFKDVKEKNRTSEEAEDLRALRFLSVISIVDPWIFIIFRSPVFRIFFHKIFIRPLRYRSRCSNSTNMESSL
In words: Antagonist activity at prostanoid DP1 receptor. It is filed as functional.

For data set [2], the target named is T2, Thromboxane A2 receptor (Homo sapiens, UniProt P21731).
T2 sequence (P21731 whole entry): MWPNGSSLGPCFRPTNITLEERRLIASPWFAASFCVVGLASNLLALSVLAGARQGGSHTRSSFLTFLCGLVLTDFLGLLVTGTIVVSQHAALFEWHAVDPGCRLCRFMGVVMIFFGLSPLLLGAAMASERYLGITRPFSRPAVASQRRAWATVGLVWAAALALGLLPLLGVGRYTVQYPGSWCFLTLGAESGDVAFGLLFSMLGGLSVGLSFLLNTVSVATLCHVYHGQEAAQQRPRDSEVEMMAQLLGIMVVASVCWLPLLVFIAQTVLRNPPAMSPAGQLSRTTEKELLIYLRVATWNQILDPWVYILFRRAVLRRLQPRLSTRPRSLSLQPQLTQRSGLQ
The data set can be described thus: Antagonist activity at prostanoid TP receptor. The format is functional.

A short description of data set [3]: Chemical stability of compound in 0.01N HCl after 2 hrs. The format is physicochemical. The note with it: read-out: Stability. The gist of the method:
(§1)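 Compound incubated in 0.01 N HCl at 37 °C; percent of compound recovered after 2 h or 6 h.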

Data set [4] has as its target Prostacyclin receptor (Homo sapiens, UniProt P43119). In words: Binding affinity to prostanoid receptor IP receptor.
Data set [5] has as its target Prostaglandin F2-alpha receptor (Homo sapiens, UniProt P43088). The data set can be described thus: Binding affinity to prostanoid receptor FP receptor.
Data set [6] in a line: Chemical stability of compound in 0.01N HCl after 6 hrs. The format is physicochemical. The note with it: read-out: Stability. The gist of the method: as §1
The species named for data set [7] is Homo sapiens. In words: Selectivity ratio of IC50 for prostanoid DP1 receptor to IC50 for TP receptor in human platelet. The procedure, abridged:
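Ratio of IC₅₀ values from two human platelet-rich plasma assays: PGD₂-induced cAMP accumulation (DP1) and U46619-induced platelet aggregation (TP).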

Data set [8] has as its target Prostaglandin E2 receptor EP4 subtype (Homo sapiens, UniProt P35408). In words: Binding affinity to prostanoid receptor EP4 receptor.
Data set [9] is described as follows: Selectivity ratio of Ki for prostanoid DP1 receptor to Ki for prostanoid EP3 receptor.
Data set [10] concerns the target Prostaglandin E2 receptor EP2 subtype (Homo sapiens, UniProt P43116). In words: Binding affinity to prostanoid receptor EP2 receptor.
Data set [11] addresses T3, Prostaglandin E2 receptor EP3 subtype (Homo sapiens, UniProt P43115).
T3 sequence (P43115 whole entry): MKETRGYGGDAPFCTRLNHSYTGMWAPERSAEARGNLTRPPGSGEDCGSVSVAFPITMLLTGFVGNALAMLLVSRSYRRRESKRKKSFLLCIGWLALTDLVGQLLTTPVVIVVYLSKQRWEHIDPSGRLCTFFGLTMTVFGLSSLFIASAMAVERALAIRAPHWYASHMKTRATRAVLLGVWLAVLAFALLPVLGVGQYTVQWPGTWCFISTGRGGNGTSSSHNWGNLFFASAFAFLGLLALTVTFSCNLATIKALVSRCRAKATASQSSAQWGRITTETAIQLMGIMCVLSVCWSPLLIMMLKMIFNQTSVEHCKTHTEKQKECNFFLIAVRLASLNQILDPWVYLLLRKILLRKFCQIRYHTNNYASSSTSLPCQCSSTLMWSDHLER
The data set can be described thus: Binding affinity to prostanoid receptor EP3 receptor.

Data set [12] concerns the target T4, Prostaglandin E2 receptor EP1 subtype (Homo sapiens, UniProt P34995).
T4 sequence (P34995 whole entry): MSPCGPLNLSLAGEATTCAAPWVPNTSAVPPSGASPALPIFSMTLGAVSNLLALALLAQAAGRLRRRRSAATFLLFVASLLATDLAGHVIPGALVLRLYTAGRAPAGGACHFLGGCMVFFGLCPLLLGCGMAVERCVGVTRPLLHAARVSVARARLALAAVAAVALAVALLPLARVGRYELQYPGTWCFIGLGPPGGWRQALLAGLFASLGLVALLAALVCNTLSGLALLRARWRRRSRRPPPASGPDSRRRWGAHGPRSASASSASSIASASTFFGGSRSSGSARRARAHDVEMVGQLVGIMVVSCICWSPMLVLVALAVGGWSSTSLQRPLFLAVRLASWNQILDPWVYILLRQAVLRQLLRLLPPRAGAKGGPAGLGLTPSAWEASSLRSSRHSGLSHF
In words: Binding affinity to prostanoid receptor EP1 receptor.

The target in data set [13] is T1, Prostaglandin D2 receptor. The data set can be described thus: Antagonist activity at prostanoid DP1 receptor in human platelet assessed as inhibition of PGD2 induced accumulation of cAMP. The format is functional. The gist of the method:
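Human platelet-rich plasma; cAMP accumulation induced by PGD₂, measured with antagonist present; IC₅₀ reported.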

In general, Ki refers to the dissociation constant of the complex between target and ligand, obtained from inhibition or displacement. A high value points to lower affinity. What is called IC50 is the point on the concentration scale where inhibition reaches its midpoint.

Molecules are shown by their SMILES.

Chain of Prostaglandin E2 receptor EP4 subtype (P35408 whole entry): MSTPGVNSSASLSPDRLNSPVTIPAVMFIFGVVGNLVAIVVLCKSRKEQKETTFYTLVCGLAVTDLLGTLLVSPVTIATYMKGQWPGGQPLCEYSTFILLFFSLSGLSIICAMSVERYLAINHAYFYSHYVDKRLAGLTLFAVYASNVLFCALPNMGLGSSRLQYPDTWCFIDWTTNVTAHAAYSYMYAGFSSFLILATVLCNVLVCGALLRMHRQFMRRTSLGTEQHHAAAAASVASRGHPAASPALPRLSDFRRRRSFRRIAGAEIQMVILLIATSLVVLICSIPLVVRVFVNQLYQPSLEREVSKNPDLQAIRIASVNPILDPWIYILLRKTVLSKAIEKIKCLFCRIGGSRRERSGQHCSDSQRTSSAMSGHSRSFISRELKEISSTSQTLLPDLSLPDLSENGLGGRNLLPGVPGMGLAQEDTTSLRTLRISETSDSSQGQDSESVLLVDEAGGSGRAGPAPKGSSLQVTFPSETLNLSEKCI
Chain of Prostacyclin receptor (P43119 whole entry): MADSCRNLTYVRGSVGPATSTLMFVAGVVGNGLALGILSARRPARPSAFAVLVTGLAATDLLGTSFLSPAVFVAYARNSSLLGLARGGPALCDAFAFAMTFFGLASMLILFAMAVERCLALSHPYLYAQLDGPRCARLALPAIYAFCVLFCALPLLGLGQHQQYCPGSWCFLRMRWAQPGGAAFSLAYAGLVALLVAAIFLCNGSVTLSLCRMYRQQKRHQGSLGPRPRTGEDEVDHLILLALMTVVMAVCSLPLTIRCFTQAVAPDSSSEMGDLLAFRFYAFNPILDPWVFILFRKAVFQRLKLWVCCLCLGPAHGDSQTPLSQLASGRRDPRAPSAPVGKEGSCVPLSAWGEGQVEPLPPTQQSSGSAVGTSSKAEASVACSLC
Chain of Prostaglandin E2 receptor EP2 subtype (P43116 whole entry): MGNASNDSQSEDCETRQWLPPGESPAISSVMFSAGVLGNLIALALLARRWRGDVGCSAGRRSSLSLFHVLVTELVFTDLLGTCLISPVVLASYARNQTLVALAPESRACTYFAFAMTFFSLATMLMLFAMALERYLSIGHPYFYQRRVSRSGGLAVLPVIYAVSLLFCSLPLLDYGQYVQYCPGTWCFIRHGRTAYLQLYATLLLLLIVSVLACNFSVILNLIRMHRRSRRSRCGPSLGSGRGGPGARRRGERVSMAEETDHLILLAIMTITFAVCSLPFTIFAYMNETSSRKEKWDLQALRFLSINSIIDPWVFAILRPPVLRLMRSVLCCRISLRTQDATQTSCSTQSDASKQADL
Chain of Prostaglandin F2-alpha receptor (P43088 whole entry): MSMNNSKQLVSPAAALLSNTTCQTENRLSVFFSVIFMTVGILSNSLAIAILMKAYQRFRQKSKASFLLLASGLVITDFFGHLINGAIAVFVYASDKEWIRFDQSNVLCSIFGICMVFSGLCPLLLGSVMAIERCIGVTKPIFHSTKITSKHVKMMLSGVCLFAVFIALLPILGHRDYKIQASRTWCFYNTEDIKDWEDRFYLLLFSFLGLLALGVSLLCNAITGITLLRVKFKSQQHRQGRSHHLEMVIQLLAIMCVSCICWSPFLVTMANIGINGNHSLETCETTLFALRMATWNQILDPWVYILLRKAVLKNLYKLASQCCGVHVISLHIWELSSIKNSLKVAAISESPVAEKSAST

For `C[C@@H](c1ccc(Cl)c(F)c1)n1c2c(c3cc(F)cc(S(C)(=O)=O)c31)CCC[C@@H]2CC(=O)O`, the Ki amounted to 0.38 nM in data set [1] and 200 nM in data set [2].
Taken in the same sequence, the figures for `C[C@@H](c1ccc(S(C)(=O)=O)cc1)n1c2c(c3cc(F)cc(S(C)(=O)=O)c31)CCC[C@@H]2CC(=O)O` were 16.5 nM and 1480 nM.
Taken in the same sequence, the figures for `C[C@@H](c1ccc(Br)cc1)n1c2c(c3cc(F)cc(S(C)(=O)=O)c31)CCC[C@@H]2CC(=O)O` were 0.38 nM and 106 nM.
Taken in the same sequence, the figures for `CS(=O)(=O)c1cc(F)cc2c3c(n(Cc4ccc(Cl)cc4)c12)C(CC(=O)O)CCC3` (racemic) were 0.89 nM and 2.51 nM.
In the case of `CS(=O)(=O)c1cc(F)cc2c3c(n([C@H](c4ccc(Cl)cc4)C(F)F)c12)[C@@H](CC(=O)O)CCC3`, the Ki amounted to 0.36 nM in [1] and 130 nM in [2].
For the compound `C[C@@H](c1ccc(Cl)cc1)n1c2c(c3cc(F)cc(S(C)(=O)=O)c31)CCC[C@@H]2CC(=O)O`, the Ki was found to be 0.75 nM in data set [1] and 184 nM in data set [2]. Also, the remaining at 2 h in [3] amounted to 79%.
On to `C[C@@H](c1ccc(F)cc1)n1c2c(c3cc(F)cc(S(C)(=O)=O)c31)CCC[C@@H]2CC(=O)O`, for which the Ki in data set [1] was 0.33 nM; in data set [2], 100 nM.
Take `C[C@@H](c1ccc(C(F)(F)F)cc1)n1c2c(c3cc(F)cc(S(C)(=O)=O)c31)CCC[C@@H]2CC(=O)O`: the Ki in data set [1] stood at 0.43 nM; in [4], 15.5 µM; in data set [5], 4.32 µM; in [2], 338 nM; in data set [8], 6.61 µM; in [10], 2270 nM. Also, the Ki was determined as 830 nM in data set [11] and 4.59 µM in [12]. The remaining at 6 h in [6] was found to be 99.6%. The Ratio in data set [7] turned out to be 7760; in data set [9], 1900. The IC50 in data set [13] was 2.5 nM.
Regarding `C[C@@H](c1cccc(Cl)c1)n1c2c(c3cc(F)cc(S(C)(=O)=O)c31)CCC[C@@H]2CC(=O)O`, the values for the Ki in [1] and in data set [2] were 0.31 nM and 292 nM, respectively.
Regarding `C[C@@H](c1ccccc1)n1c2c(c3cc(F)cc(S(C)(=O)=O)c31)CCC[C@@H]2CC(=O)O`, the Ki in data set [1] came out at 0.36 nM; in [2] it was 362 nM.
For the compound `CC(c1ccc(Cl)cc1)n1c2c(c3cc(F)cc(S(C)(=O)=O)c31)CCCC2CC(=O)O` (single isomer, unassigned; slow-eluting), the affinity in [1] corresponds to a Ki of 1.3 nM.
On the same count and under the same terms, the result for `CC(c1ccc(Cl)cc1)n1c2c(c3cc(F)cc(S(C)(=O)=O)c31)CCCC2CC(=O)O` (single isomer, unassigned; fast eluting) reads 12 nM.
Take `CS(=O)(=O)c1cc(F)cc2c3c(n([C@@H](CF)c4ccc(Cl)cc4)c12)[C@@H](CC(=O)O)CCC3`: the Ki in data set [1] was 0.39 nM; in [2], 138 nM.
On to `C[C@@H](c1ccc(Cl)c(Cl)c1)n1c2c(c3cc(F)cc(S(C)(=O)=O)c31)CCC[C@@H]2CC(=O)O`, for which the Ki was found to be 0.33 nM in [1] and 112 nM in [2].
In the case of `C[C@@H](c1ccc(Cl)cc1F)n1c2c(c3cc(F)cc(S(C)(=O)=O)c31)CCC[C@@H]2CC(=O)O`, the values for the Ki in data set [1] and in data set [2] were 0.41 nM and 270 nM, respectively.
On to `C[C@@H](c1ccc(C#N)cc1)n1c2c(c3cc(F)cc(S(C)(=O)=O)c31)CCC[C@@H]2CC(=O)O`, for which the Ki turned out to be 0.51 nM in data set [1] and 93 nM in data set [2].

Values taken from ChEMBL document CHEMBL1287728, “Potent and highly selective DP1 antagonists with 2,3,4,9-tetrahydro-1H-carbazole as pharmacophore” (Bioorg Med Chem Lett, 2010).
